Test results taken from ChEMBL document CHEMBL1140074, “Aminoacyl-anthraquinone conjugates as telomerase inhibitors: synthesis, biophysical and biological evaluation” (J Med Chem, 2008).

Assays:
Homo sapiens [1] = organism: Homo sapiens; test: Binding affinity to human telomeric DNA sequence assessed as stabilization of G-quadruplex at 10 uM by thermal denaturation
Summary of the method: (§1)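 Fluorescence melting in a LightCycler of 0.25 µM telomeric oligonucleotide HTS (5'-FAM, 3'-methyl red) in LiP buffer (10 mM LiOH, 50 mM KCl, pH 7.4 with H3PO4). Samples were denatured at 95 °C for 5 min, then cooled and reheated at 0.5 °C/min in 1 °C steps with 2 min equilibration per step. Excitation 488 nm, emission 520 nm. ΔTm was taken relative to ligand-free DNA.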

Homo sapiens [2] = organism: Homo sapiens; test: Binding affinity to human telomeric DNA sequence assessed as stabilization of G-quadruplex at 1 uM by thermal denaturation; summary of the method: as §1
[3] = biological target: DNA polymerase I, thermostable (Thermus aquaticus, UniProt P19821); test: Inhibition of Taq polymerase
Summary of the method: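 PCR with 2.5 ng pBR322 template and primers Tup/Tdown (0.5 µM) amplifying plasmid bases 906-1064. Compounds tested from 20 nM to 40 µM. Run 25 cycles of 94 °C, 65 °C and 72 °C (30 s each). Products resolved on 2% agarose in TBE and stained with ethidium bromide.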

[4] = biological target: Telomerase reverse transcriptase (Homo sapiens, UniProt O14746); test: Inhibition of telomerase in human JR8 cells by TRAP assay; type: cell-based
Summary of the method: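 Telomerase source was a CHAPS lysate of exponentially growing JR8 cells (500 ng protein per reaction). Elongation 30 min at 30 °C, then 30 PCR cycles. Products run on 10% PAGE with phosphorimager read-out, in triplicate. Drug levels kept below those inhibiting Taq.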

HeLa = test: Cytotoxicity against human HeLa cells expressing telomerase after 96 hrs by MTT assay; type: functional, cell-based
Summary of the method: (§2)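 Cells grown in DMEM with 10% heat-inactivated FCS, penicillin/streptomycin, 37 °C, 5% CO2. Plated at 10000 cells/well and left overnight, then exposed to eight serial dilutions in triplicate for 96 h. MTT added to 0.8 mg/mL final for 2 h, formazan dissolved in DMSO, absorbance read at 540 nm. IC50 from sigmoidal dose-response fits.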

[5] = Cytotoxicity against human 293T cells expressing telomerase after 96 hrs by MTT assay; type: cell-based; details: HEK-293T; summary of the method: as §2

Sequence of Telomerase reverse transcriptase (O14746 whole entry): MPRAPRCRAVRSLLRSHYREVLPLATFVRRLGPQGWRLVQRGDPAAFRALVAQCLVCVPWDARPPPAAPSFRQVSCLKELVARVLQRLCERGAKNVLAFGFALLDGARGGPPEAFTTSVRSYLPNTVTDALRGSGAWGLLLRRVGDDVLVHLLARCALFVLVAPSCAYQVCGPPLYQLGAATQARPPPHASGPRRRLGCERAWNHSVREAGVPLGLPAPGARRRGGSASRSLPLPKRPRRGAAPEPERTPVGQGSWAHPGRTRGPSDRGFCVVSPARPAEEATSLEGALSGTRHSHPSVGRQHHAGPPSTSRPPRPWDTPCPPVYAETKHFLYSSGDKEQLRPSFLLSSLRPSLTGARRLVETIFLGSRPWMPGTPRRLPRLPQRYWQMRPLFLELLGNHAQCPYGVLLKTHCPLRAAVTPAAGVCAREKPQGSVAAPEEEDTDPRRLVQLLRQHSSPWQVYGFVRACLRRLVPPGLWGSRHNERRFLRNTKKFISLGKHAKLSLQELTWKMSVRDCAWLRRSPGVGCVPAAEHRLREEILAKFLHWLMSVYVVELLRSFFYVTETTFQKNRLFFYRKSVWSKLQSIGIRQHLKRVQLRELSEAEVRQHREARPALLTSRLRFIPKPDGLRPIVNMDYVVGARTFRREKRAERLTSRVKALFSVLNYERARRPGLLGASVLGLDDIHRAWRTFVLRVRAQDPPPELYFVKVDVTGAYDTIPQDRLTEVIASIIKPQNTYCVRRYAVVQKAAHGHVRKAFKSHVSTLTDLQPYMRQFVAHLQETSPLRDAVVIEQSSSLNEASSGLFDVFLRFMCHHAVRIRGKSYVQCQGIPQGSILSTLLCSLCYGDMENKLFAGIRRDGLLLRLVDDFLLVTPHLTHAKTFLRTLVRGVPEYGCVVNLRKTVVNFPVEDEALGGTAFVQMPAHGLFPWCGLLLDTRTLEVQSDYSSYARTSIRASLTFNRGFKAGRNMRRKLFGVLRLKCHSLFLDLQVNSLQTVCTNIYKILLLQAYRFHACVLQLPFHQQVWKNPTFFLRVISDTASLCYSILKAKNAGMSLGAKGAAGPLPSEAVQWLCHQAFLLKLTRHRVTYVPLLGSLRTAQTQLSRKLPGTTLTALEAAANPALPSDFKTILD
Sequence of DNA polymerase I, thermostable (P19821 whole entry): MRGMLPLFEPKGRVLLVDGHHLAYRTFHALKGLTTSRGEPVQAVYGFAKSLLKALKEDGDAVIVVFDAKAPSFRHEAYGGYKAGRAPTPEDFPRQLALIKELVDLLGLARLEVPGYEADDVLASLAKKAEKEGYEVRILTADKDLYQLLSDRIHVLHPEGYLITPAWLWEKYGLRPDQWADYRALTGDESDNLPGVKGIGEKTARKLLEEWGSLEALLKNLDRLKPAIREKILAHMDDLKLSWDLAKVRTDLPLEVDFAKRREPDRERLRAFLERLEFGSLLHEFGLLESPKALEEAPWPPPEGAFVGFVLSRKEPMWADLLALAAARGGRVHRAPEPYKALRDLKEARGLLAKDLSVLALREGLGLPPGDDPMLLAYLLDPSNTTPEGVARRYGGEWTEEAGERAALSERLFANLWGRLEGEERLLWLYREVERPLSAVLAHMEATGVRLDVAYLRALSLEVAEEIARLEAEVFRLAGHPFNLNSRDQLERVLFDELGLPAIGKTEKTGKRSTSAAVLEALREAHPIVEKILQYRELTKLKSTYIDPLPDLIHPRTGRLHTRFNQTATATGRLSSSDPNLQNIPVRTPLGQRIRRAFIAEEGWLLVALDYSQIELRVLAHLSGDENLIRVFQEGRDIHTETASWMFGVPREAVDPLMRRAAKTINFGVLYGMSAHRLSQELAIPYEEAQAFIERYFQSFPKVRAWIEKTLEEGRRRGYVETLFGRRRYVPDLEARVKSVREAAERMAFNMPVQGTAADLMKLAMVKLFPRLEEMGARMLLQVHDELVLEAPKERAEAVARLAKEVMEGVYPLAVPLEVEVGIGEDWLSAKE

Compound	ΔTm (Homo sapiens [1]) [°C]	ΔTm (Homo sapiens [2]) [°C]	EC50 [3] [µM]	EC50 [4] [µM]	IC50 (HeLa) [µM]	IC50 [5] [µM]
CC[C@H](C)[C@H](N)C(=O)NCCNC(=O)c1ccc2c(c1)C(=O)c1ccc(C(=O)NCCNC(=O)[C@@H](N)[C@@H](C)CC)cc1C2=O	1.1	0.2	> 40	> 40		
N=C(N)NCCC[C@H](N)C(=O)NCC(=O)Nc1ccc2c(c1)C(=O)c1ccc(NC(=O)CNC(=O)[C@@H](N)CCCNC(=N)N)cc1C2=O	22.9	9.8			89	86
NCC(=O)Nc1ccc2c(c1)C(=O)c1ccc(NC(=O)CN)cc1C2=O	3.6	0.1	> 40	25	76	> 100
NCC(=O)NCCNC(=O)c1ccc2c(c1)C(=O)c1cc(C(=O)NCCNC(=O)CN)ccc1C2=O	3.3	0.4	> 40	> 40		
CC(C)[C@H](N)C(=O)NCC(=O)Nc1ccc2c(c1)C(=O)c1ccc(NC(=O)CNC(=O)[C@@H](N)C(C)C)cc1C2=O	6	0.5	> 40	> 40		
NC(N)=NCCC[C@H](N)C(=O)NCCC(=O)Nc1ccc2c(c1)C(=O)c1cc(NC(=O)CCNC(=O)[C@@H](N)CCCN=C(N)N)ccc1C2=O			4	4		
N[C@@H](Cc1ccccc1)C(=O)NCCNC(=O)c1ccc2c(c1)C(=O)c1cc(C(=O)NCCNC(=O)[C@@H](N)Cc3ccccc3)ccc1C2=O	1	0.1	> 40	> 40		
NCC(=O)NCCNC(=O)c1ccc2c(c1)C(=O)c1ccc(C(=O)NCCNC(=O)CN)cc1C2=O	2.9	0.3	> 40	> 40		
CC[C@H](C)[C@H](N)C(=O)NCCC(=O)Nc1ccc2c(c1)C(=O)c1ccc(NC(=O)CCNC(=O)[C@@H](N)[C@@H](C)CC)cc1C2=O	5.7	0	> 40	> 40		
CC(C)[C@H](N)C(=O)NCCC(=O)Nc1ccc2c(c1)C(=O)c1ccc(NC(=O)CCNC(=O)[C@@H](N)C(C)C)cc1C2=O	6	0	> 40	> 40		
N=C(N)NCCC[C@H](N)C(=O)NCCC(=O)Nc1ccc2c(c1)C(=O)c1ccc(NC(=O)CCNC(=O)[C@@H](N)CCCNC(=N)N)cc1C2=O	25	4.8			100	> 100
N[C@@H](CO)C(=O)NCCNC(=O)c1ccc2c(c1)C(=O)c1ccc(C(=O)NCCNC(=O)[C@@H](N)CO)cc1C2=O	2.5	0.3	> 40	> 40		
N[C@@H](Cc1ccccc1)C(=O)NCCC(=O)Nc1ccc2c(c1)C(=O)c1cc(NC(=O)CCNC(=O)[C@@H](N)Cc3ccccc3)ccc1C2=O	7	0.3	> 40	> 40		
NC(N)=NCCC[C@H](N)C(=O)NCC(=O)Nc1ccc2c(c1)C(=O)c1ccc(NC(=O)CNC(=O)[C@@H](N)CCCN=C(N)N)cc1C2=O			10	0.8		
O=C1c2c(O)ccc(O)c2C(=O)c2c(NCCNCCO)ccc(NCCNCCO)c21 [MITOXANTRONE]					< 0.1	< 0.1
N=C(N)NCCC[C@H](N)C(=O)NCCC(=O)Nc1ccc2c(c1)C(=O)c1cc(NC(=O)CCNC(=O)[C@@H](N)CCCNC(=N)N)ccc1C2=O	13.3	0.6				
N[C@@H](CO)C(=O)NCCNC(=O)c1ccc2c(c1)C(=O)c1cc(C(=O)NCCNC(=O)[C@@H](N)CO)ccc1C2=O	2.1	0.3	> 40	> 40		

Compound	ΔTm (Homo sapiens [1]) [°C]	ΔTm (Homo sapiens [2]) [°C]	EC50 [3] [µM]	EC50 [4] [µM]	IC50 (HeLa) [µM]	IC50 [5] [µM]
C[C@H](N)C(=O)NCCNC(=O)c1ccc2c(c1)C(=O)c1ccc(C(=O)NCCNC(=O)[C@H](C)N)cc1C2=O	4.4	0.4	> 40	> 40		
N[C@@H](Cc1ccccc1)C(=O)NCCNC(=O)c1ccc2c(c1)C(=O)c1ccc(C(=O)NCCNC(=O)[C@@H](N)Cc3ccccc3)cc1C2=O	1.1	0.2	> 40	> 40		
CC[C@H](C)[C@H](N)C(=O)NCCC(=O)Nc1ccc2c(c1)C(=O)c1cc(NC(=O)CCNC(=O)[C@@H](N)[C@@H](C)CC)ccc1C2=O	2.8	0.2	> 40	> 40		
C[C@@H](O)[C@H](N)C(=O)NCCNC(=O)c1ccc2c(c1)C(=O)c1ccc(C(=O)NCCNC(=O)[C@@H](N)[C@@H](C)O)cc1C2=O	1.9	0.4	> 40	> 40		
C[C@@H](O)[C@H](N)C(=O)NCCNC(=O)c1ccc2c(c1)C(=O)c1cc(C(=O)NCCNC(=O)[C@@H](N)[C@@H](C)O)ccc1C2=O	3.2	0.3	> 40	> 40		
C[C@H](N)C(=O)NCCC(=O)Nc1ccc2c(c1)C(=O)c1ccc(NC(=O)CCNC(=O)[C@H](C)N)cc1C2=O	8.2	0.2	> 40	> 40		
N[C@@H](Cc1ccccc1)C(=O)NCCC(=O)Nc1ccc2c(c1)C(=O)c1ccc(NC(=O)CCNC(=O)[C@@H](N)Cc3ccccc3)cc1C2=O	4.3	0.5	> 40	> 40		
CC(C)C[C@H](N)C(=O)NCCNC(=O)c1ccc2c(c1)C(=O)c1cc(C(=O)NCCNC(=O)[C@@H](N)CC(C)C)ccc1C2=O	2.7	0.3	> 40	> 40		
NC(N)=NCCC[C@H](N)C(=O)NCCC(=O)Nc1ccc2c(c1)C(=O)c1ccc(NC(=O)CCNC(=O)[C@@H](N)CCCN=C(N)N)cc1C2=O			10	0.8		
CC(C)C[C@H](N)C(=O)NCCNC(=O)c1ccc2c(c1)C(=O)c1ccc(C(=O)NCCNC(=O)[C@@H](N)CC(C)C)cc1C2=O	1.3	0.2	> 40	> 40		
CC(C)C[C@H](N)C(=O)NCC(=O)Nc1ccc2c(c1)C(=O)c1ccc(NC(=O)CNC(=O)[C@@H](N)CC(C)C)cc1C2=O	3.8	0.7	> 40	> 40		
N=C(N)NCCC[C@H](N)C(=O)NCCNC(=O)c1ccc2c(c1)C(=O)c1cc(C(=O)NCCNC(=O)[C@@H](N)CCCNC(=N)N)ccc1C2=O	16.2	5.1			35	85
N[C@@H](Cc1ccccc1)C(=O)NCC(=O)Nc1ccc2c(c1)C(=O)c1ccc(NC(=O)CNC(=O)[C@@H](N)Cc3ccccc3)cc1C2=O	0.6	0.5	> 40	> 40		
CC[C@H](C)[C@H](N)C(=O)NCCNC(=O)c1ccc2c(c1)C(=O)c1cc(C(=O)NCCNC(=O)[C@@H](N)[C@@H](C)CC)ccc1C2=O	3	0.4	> 40	> 40		
NC(N)=NCCC[C@H](N)C(=O)NCCNC(=O)c1ccc2c(c1)C(=O)c1cc(C(=O)NCCNC(=O)[C@@H](N)CCCN=C(N)N)ccc1C2=O			10	1.2		
C[C@H](N)C(=O)NCCNC(=O)c1ccc2c(c1)C(=O)c1cc(C(=O)NCCNC(=O)[C@H](C)N)ccc1C2=O	3.9	0.5	> 40	> 40		
